# Bioassay records as filed in PubChem BioAssay.
# The list is not random: actives were taken first. Their share in the collection is about 4.9%.
# STAT3 act: activators of IL-6 induced STAT3 signaling. 190,000 compounds, 0.91% hits. U3A cells, IL-6 STAT3-luciferase reporter, luminescence; 100% = signal with IL-6 EC80 alone. activation (% of control), % at 5.6 µM;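 active = activation above the screen-wide mean of compound activation plus 3 SD, cut at about 130% in these data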;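 note: 0% = background luminescence of wells with medium and substrate only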
#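 Test system: human U3A cells carrying STAT3-luciferase construct; control set: IL-6-only wells as 100% reference; timing: compound pre-incubation 1 h before IL-6, then 6 h stimulation at 37 °C; also added: IL-6 stimulus at 33 ng/mL final; evaluation: % activation versus median of IL-6-stimulated wells; detection: reporter luminescence signal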
# NF-kB expr up: compounds increasing NF-kB expression in human neuronal cells. NF-kB reporter expression; active compounds read high. fold change at 12.5 µM. 190,000 compounds, 1.6% hits; in the data active = fold change above about 3.3
# APP 5'UTR act: APP 5'UTR luciferase reporter activation. SH-SY5Y APP 5'UTR luciferase reporter, luminescence; zero percent = DMSO vehicle wells. activation, % at 2 µM. 190,000 compounds, 1% hits. AID 1276;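 active = activation above a set limit, based on mean plus 3 SD of controls, cut at about 140% in these data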
# STAT3 inh: inhibitors of IL-6 induced STAT3 signaling; U3A cells, IL-6 STAT3-luciferase reporter, luminescence; host cell line lacks STAT1; 190,000 compounds, 0.89% hits; AID 862; inhibition, % at 5.5 µM;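 active = inhibition above the mean inhibition across all screened compounds plus 3 SD, cut at about 44% in these data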;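 note: 0% = DMSO only wells and 100% = 100 µM nifuroxazide control wells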
# STAT1 blocker: inhibitors of IFN-gamma induced STAT1 signaling; NIH 3T3 STAT1-luciferase reporter, luminescence; inhibition, % at 5.5 µM; 200,000 compounds, 0.35% hits; AID 920;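 active = inhibition above a set limit, the mean inhibition across all tested compounds plus 3 SD, cut at about 34% in these data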;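 note: 0% = IFN-gamma with DMSO and 100% = IFN-gamma with 300 µM nifuroxazide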
# STAT1 activator: STAT1 signaling activation; 200,000 compounds, 2.6% hits; NIH 3T3 STAT1-luciferase reporter, IFN-gamma, luminescence; 100% = IFN-gamma alone, no compound; activation (% of control), % at 5.5 µM;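 active = activation above the screen-wide mean activation plus 3 SD, cut at about 130% in these data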;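 note: raw ratio to IFN-gamma control signal so 100% means no change and 0% no light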
# * hit, by the source's call; · = no result shown.
SMILES,STAT3 act,NF-kB expr up,APP 5'UTR act,STAT3 inh,STAT1 blocker,STAT1 activator
CSc1ccc(/C=N/NC(=O)CNc2cccc3ccccc23)cc1,121,1.1,9,-25,-1,101
COc1ccccc1NC(=O)COc1ccc(CO)cc1Cl,94,1.9,66,10,-35,133*
Nn1c(SCC(=O)NC(=O)NCc2ccco2)nnc1-c1ccc(OC(F)F)cc1,101,0.81,8,4,-2,102
O=C(COn1nnc2ccccc21)NCC1CCCCC1,109,1.9,6,-7,-31,129*
Cc1ccc(-n2ncc3c(SCC(=O)Nc4cc(C)on4)ncnc32)c(C)c1,68,1.4,-18,40,0,100
Cc1ccc(Nc2ncnc3nc[nH]c23)cc1Cl,104,3.3*,98,4,-11,110
COC(=O)c1c(-c2ccncc2)csc1NC(=O)c1ccoc1C,93,2.5,29,10,-37,136*
CN=c1scc(C)n1/N=C/c1ccc(O)cc1,85,12*,93,25,-16,114
CCN1/C(=C\C=C(C(C)=O)C(C)=O)Sc2ccccc21,78,0.91,-8,28,4,95
C/C(=N\Nc1ccccn1)c1ccc(N2CCOCC2)cc1,92,3.1,46,17,-45,141*
CCOc1cc(/C=N/NC(=O)CCc2n[nH]c(=O)[nH]c2=O)ccc1O,102,1.4,4,3,-2,104
O=C(O)CCCNC(=O)Nc1ccccc1,94,13*,3,4,2,98
C=CCn1c(SCC(=O)N2CCc3ccccc3C2)nc2ccccc2c1=O,97,0.84,2,6,16,86
Cc1ccc(OCC(=O)c2cc(C)n(Cc3cccs3)c2C)c([N+](=O)[O-])n1,60,0.51,2,52*,43*,59
COc1cccc(Nc2ncnc3nc[nH]c23)c1,97,1.8,29,9,-6,106
O=C(COC(=O)C1CC(=O)N(Cc2ccccc2)C1)c1ccc(F)cc1 (stereo not given),101,1,57,4,9,93
Cc1ccc(-n2nc(-c3ccc(N)cc3)cc2N)cc1,104,1.6,24,-5,8,93
CC(C)c1nnc(NC(=O)c2c(O)c3cccc4c3n(c2=O)CCC4)s1,95,0.68,19,12,1,99
CCOC(=O)CC1C(=O)NCCN1C(=O)c1cc2c(=O)n3ccccc3nc2s1 (stereo not given),120,1,8,-19,3,97
Clc1cnc(N/N=C/c2cccs2)c(Cl)c1,107,2,70,-6,-38,134*
COc1ccc(N=c2oc3ccccc3cc2C(=O)Nc2ccccn2)cc1OC,104,1.7,19,1,-40,137*
Cn1nnc2cc(C(=O)Nc3ccccc3)ccc21,83,1.8,28,23,-34,130*
COc1ccc(OCCn2c(=O)sc3ccccc32)cc1,98,1.8,57,9,-42,137*
Cc1ccccc1/C=N/Nc1nc2ccccc2[nH]1,87,1,94,19,-5,103
COc1cc2c(cc1OC)CN(C(=S)Nc1ccc(C)cc1C)CC2,94,0.99,6,9,2,98
SMILES,STAT3 act,NF-kB expr up,APP 5'UTR act,STAT3 inh,STAT1 blocker,STAT1 activator
CC(=O)c1cccc(NC(=S)N2c3ccccc3CC2C)c1 (stereo not given),77,0.8,12,34,0,100
Cc1nc(C)c(/C(O)=C/c2nc3ccccc3oc2=O)s1,98,4.8*,1,6,16,86
CC(=O)Nc1c(C(=O)O)[nH]c2ccccc12,120,1.1,9,-20,-1,101
Cc1cc(C(=O)CSc2nnnn2C)c(C)n1-c1ccc2c(c1)OCCO2,118,2.2,33,-15,-41,138*
CCOC(=O)CNC(=O)CSc1nnc(SCC(=O)NCC(=O)OCC)s1,102,0.95,4,1,-2,102
Cc1ccccc1C(=O)OC1OC(=O)C(Cl)=C1N1CCOCC1 (stereo not given),102,1.4,6,-5,-3,102
CCCCN(C(=S)Nc1cccc(C)c1C)c1c(N)n(CCC)c(=O)[nH]c1=O,105,1.1,21,3,2,97
Cc1ccc(C(=O)/C=C/C(=O)c2ccc(C)cc2)cc1,109,1.5,-67,-8,11,89
CCOc1ccc(/C=C/C(=O)CCC(=O)O)cc1,107,·,62,-3,-32,127
COc1ccc(NC(=S)Nc2ccccn2)c(OC)c1,114,2,60,-8,-40,136*
O=C(Nc1ccc(F)cc1F)c1cc2nc3c(c(C(F)(F)F)n2n1)CCCC3,100,0.45,173*,0,-5,105
Cc1ccc2[nH]c3c(c2c1)CC/C(=C/c1ccccc1)C3=O,91,1.5,-3,11,-22,120
COc1ccc(-c2nnn(CCc3nn[nH]n3)n2)cc1,101,·,-22,3,-3,98
COc1ccc([N+](=O)[O-])cc1NCc1ccccc1,110,1.6,10,-11,-48,143*
COc1cccc(Oc2nnnn2-c2ccccc2)c1,101,2,25,2,-34,131*
CN1CCN(NC(=O)CN2C(=O)S/C(=C\c3c(Cl)cccc3Cl)C2=O)CC1,94,0.93,25,13,5,94
COC(=O)c1ccc2c(=O)n(CCN3CCOCC3)c(SCC(=O)NCc3ccccc3)nc2c1,104,0.89,-10,7,1,98
CCCn1c(/C=C/c2ccccc2)nc2ccccc21,112,5.6*,123,-9,-50,144*
CCc1nnc(NC(=O)c2cccnc2SC)s1,101,1.1,-13,0,-4,103
COC(=O)c1sccc1N/N=C/c1ccc(OC)c(OC)c1OC,95,3,66,4,-28,129*
Cc1ccc(O)c(NC(=O)c2noc3c2CCCCC3)c1,107,9.8*,212*,-7,-18,115
Cc1ccc(S(=O)(=O)Nc2ccccc2C(N)=O)cc1,134*,1,-3,-37,-9,111
CCOC(=O)C(=O)c1csc(NC(=O)CCSc2ccc(C)cc2)n1,107,1.6,-14,1,3,95
O=C(CNc1ccccc1OC(F)F)N1CCc2ccccc21,101,3.2,92,2,-49,143*
CC(C)(C)n1ncc2c(=O)n(CC(=O)c3ccccc3)cnc21,116,2.1,56,-18,-55,150*
